# Assay results published in PMC3131463 (Journal of medicinal chemistry, 2011).
# “And” between values parts separate entries of the source, which are not always exact repeats. Equal entries are not always repeated.
# What was measured:
# [1] = tested on: human whole blood; test: Agonism / hemolysis in human whole blood; format: cell-based; conditions: up to 1 mM
# How it was run: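 Human whole blood from healthy consenting donors, anticoagulated with lepirudin (final 50 µg/mL), was added to tubes holding test compound or PBS with Ca2+/Mg2+. It was preincubated 5–10 min at 37 °C, then given E. coli 0111:B4 ultra-pure LPS (100 ng/mL) or endotoxin-free PBS and rotated 2 h at 37 °C. EDTA (final 10 mM) was added, and plasma TNF-α, IL-8 and IL-6 were measured by singleplex Bio-plex.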
# [2] = tested on: LPS-induced NO production in RAW 264 macrophage cells; test: Suppression of LPS-induced NO production in RAW 264.7 macrophage cells; format: cell-based
# [3] = tested on: MDR1-MDCK monolayer; test: MDR1-MDCK permeability assay; format: in vitro ADME; conditions: 5 µM, apical to basolateral and basolateral to apical
# [4] = Metabolic stability in human liver S9 fractions; format: in vitro ADME
# How it was run: (§1)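 Test compound (1 µM, <0.25% DMSO) was incubated at 37 °C with pooled liver S9 protein (1 mg/mL) and 1 mM each of NADPH, UDPGA, PAPS and GSH. Cofactors were added to start reactions at 0, 10, 20, 30 and 60 min, with testosterone and 7-hydroxycoumarin (20 µM each) as positive controls. Depletion was followed by LC-MS/MS peak-area ratio to internal standard, without a standard curve. CLint = k/P.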
# [5] = tested on: AKT1, CAMK1, DDR2, GSK-3α, MAPK1, MET, PAK1, PDGFRB, PIM1, PKC-γ, PLK4, and SRC; test: KinaseSeeker kinase profiling, panel of 12 kinases; format: binding; conditions: at respective RAW264.7 IC50 concentrations (1j 28 µM, 1s 16 µM)
# [6] = Metabolic stability in rat liver S9 fractions; format: in vitro ADME
# How it was run: as §1
# [7] = molecular target: PKC-γ (Homo sapiens, UniProt P05129); test: KinaseSeeker kinase profiling, PKC-γ; format: binding; conditions: read-out: inhibition of PKC-γ (most inhibited kinase)
# [8] = Metabolic stability in human liver microsomes; format: in vitro ADME
# How it was run: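 Test compound (1 µM, <0.25% DMSO) was incubated at 37 °C with human liver microsomal protein (0.5 mg/mL). Cofactors were added to start reactions at 0, 10, 20, 30 and 60 min, with a 5 µM testosterone positive control. NADPH addition was confirmed by fluorimetry. Compound-to-internal-standard peak-area ratio was read by LC-MS/MS without a standard curve. CLint = elimination rate constant / protein concentration.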
# [9] = molecular target: T1, CYP1A2 (Homo sapiens, UniProt P05177); test: CYP IC50 in human liver microsomes, CYP1A2; format: in vitro ADME
# T1 sequence (P05177 1-516): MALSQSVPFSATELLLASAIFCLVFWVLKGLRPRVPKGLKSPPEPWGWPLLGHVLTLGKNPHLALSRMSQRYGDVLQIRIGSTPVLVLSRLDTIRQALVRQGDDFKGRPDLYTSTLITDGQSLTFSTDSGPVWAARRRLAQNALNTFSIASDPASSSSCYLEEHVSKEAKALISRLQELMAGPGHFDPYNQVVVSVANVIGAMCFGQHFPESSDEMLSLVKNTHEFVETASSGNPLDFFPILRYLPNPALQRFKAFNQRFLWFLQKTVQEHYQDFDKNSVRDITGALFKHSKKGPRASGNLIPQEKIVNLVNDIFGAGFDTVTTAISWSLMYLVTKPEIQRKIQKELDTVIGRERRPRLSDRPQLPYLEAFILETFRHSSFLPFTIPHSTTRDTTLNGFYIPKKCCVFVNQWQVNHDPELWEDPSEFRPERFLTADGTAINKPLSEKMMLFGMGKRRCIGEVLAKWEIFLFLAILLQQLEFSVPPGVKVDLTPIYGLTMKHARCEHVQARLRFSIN
# How it was run: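 Test compound was run at eight concentrations (0–100 µM), with α-naphthoflavone as positive control. Protein was precipitated and acetaminophen formation measured by LC-MS/MS. IC50 came from a sigmoidal nonlinear regression fit.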
# [10] = molecular target: MARK1 (Homo sapiens, UniProt Q9P0L2); test: KinaseSeeker kinase profiling, MARK1; format: binding; conditions: read-out: inhibition of MARK1 (most inhibited kinase)
# Sequence of MARK1 (Q9P0L2 whole entry, species assumed): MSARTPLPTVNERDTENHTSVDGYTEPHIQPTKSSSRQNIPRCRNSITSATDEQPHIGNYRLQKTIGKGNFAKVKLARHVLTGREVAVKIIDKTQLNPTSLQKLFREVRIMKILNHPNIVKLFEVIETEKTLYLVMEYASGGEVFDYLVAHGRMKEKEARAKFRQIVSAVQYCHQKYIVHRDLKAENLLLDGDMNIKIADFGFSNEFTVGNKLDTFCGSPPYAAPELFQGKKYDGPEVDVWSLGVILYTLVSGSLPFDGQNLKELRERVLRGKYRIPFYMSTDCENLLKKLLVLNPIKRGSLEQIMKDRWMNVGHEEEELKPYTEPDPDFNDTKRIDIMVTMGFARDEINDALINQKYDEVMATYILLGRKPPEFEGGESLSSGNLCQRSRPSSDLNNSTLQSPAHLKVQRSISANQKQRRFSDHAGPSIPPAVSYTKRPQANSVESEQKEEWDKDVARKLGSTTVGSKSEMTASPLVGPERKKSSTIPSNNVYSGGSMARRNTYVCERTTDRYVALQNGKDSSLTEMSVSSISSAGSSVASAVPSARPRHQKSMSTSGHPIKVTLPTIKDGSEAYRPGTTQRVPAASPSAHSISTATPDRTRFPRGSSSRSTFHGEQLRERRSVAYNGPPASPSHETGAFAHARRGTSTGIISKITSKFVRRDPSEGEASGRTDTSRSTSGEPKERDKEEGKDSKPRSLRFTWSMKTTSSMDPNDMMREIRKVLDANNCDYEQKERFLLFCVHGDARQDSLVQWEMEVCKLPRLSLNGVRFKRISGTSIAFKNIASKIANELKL
activity retained by the majority of the kinases [5],maximal inhibition of any kinase of the panel [5] [%],Structure (SMILES),agonistic effects with respect to cytokine release or hemolysis [1],suppression of NO signaling (in words) [2],further results
,,"Cc1nn(Cc2ccccc2)c(C)c1CN(C)CC(O)COc1ccccc1 (stereo not drawn) [1a, 1-(((1-benzyl-3,5-dimethyl-1H-pyrazol-4-yl)methyl)(methyl)amino)-3-phenoxypropan-2-ol]",no agonistic effects,ineffective at suppressing NO signaling,
> 95%,≤ 27,"CCOc1ccc(OCC(O)CN(C)Cc2c(C)nn(Cc3ccccc3Cl)c2C)cc1 (stereo not drawn) [1j, 1-(((1-(2-chlorobenzyl)-3,5-dimethyl-1H-pyrazol-4-yl)methyl)(methyl)amino)-3-(4-ethoxyphenoxy)propan-2-ol]",no agonistic effects,,brain-blood barrier permeability classification [3]: high; microsomal CLint at 1 µM [4]: 300 µL/min/mg; microsomal CLint [6]: > 350 µL/min/mg; inhibition at 28 µM [7]: 22.4%; microsomal CLint [8]: > 700 µL/min/mg; IC50 [9]: > 100 µM
> 95% and 95%,≤ 27,Cc1nn(Cc2ccccc2Cl)c(C)c1CN(C)CC(O)COc1ccc(Cl)cc1 (stereo not drawn) [1s],,,inhibition at 16 µM [10]: 26.7%
,,CCOc1ccc(OCC(O)CN(C)Cc2c(C)nn(Cc3ccccc3OC)c2C)cc1 (stereo not drawn) [1g],,no detectable NO suppression,
